The subject of assay [1] is Enterococcus faecium. Description: Antibacterial activity against Vancomycin-resistant Enterococcus faecium ATCC 700221 infected in cyclophosphamide induced neutropenic thigh infection CD-1 mouse model assessed as increase in survival rate at 50 mg/kg, ip qid measured after 24 hrs post-infection. It is filed as functional, organism-based. An outline of the steps:
(§1)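 Female CD-1 mice, 6–10 weeks old, made neutropenic with i.p. cyclophosphamide (150 mg/kg day 4, 100 mg/kg day 1). About 1 × 10^6 CFU of E. faecium ATCC 700221, grown in BHI with vancomycin, were injected into each thigh. Dosing was i.p. at 1, 3, 5 and 20 h post-infection, in PEG400/DMSO/H₂O (45/5/50) vehicle, with vehicle controls. Mice were euthanized at 24 h.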

The test system of assay [2] is Enterococcus faecium. Nature of the assay: Antibacterial activity against Vancomycin-resistant Enterococcus faecium ATCC 700221 infected in cyclophosphamide induced neutropenic thigh infection CD-1 mouse model assessed as reduction in weight loss at 50 mg/kg, ip qid measured after 24 hrs post-infection. The class given is functional, organism-based. An outline of the steps:
as §1

Calls of active or inactive are those of the source. The rule behind the calls is not given here.

Consider `CC(=O)NC[C@H]1CN(c2ccc(N3CCOCC3)c(F)c2)C(=O)O1`, for which the result in assay [1] and in assay [2] was Active.

Values taken from ChEMBL document CHEMBL5331111, “Synthetic Biology Facilitates Semisynthetic Development of Type V Glycopeptide Antibiotics Targeting Vancomycin-Resistant Enterococcus” (J Med Chem, 2023).
